Source: ChEMBL document CHEMBL3286113, “New potent antibacterial oxazolidinone (MRX-I) with an improved class safety profile” (J Med Chem, 2014)
In brackets after ≈: the same amount, converted by molar mass.

Assays:
[1] = biological target: T1, Amine oxidase [flavin-containing] A (Homo sapiens, UniProt P21397); experiment: Inhibition of human recombinant MAO-A expressed in yeast after 1 hr by luciferin-based luminescence assay
T1 sequence (P21397 whole entry): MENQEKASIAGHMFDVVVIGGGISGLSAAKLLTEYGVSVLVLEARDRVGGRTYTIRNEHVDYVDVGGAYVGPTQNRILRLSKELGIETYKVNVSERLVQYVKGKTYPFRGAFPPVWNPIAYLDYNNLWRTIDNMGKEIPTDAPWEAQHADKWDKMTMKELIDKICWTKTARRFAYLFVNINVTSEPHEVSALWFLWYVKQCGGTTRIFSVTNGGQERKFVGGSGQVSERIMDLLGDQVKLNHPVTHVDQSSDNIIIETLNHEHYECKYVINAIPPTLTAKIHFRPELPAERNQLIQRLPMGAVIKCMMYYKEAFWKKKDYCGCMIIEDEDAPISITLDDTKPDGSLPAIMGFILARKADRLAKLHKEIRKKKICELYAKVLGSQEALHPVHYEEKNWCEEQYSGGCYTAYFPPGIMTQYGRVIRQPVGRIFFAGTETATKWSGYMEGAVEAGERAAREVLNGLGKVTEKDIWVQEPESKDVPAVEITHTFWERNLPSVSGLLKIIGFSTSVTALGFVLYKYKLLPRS

[2] = test system: Staphylococcus aureus; experiment: Antibacterial activity against Staphylococcus aureus in po dosed mouse septicemia model; assay type: functional
[3] = test system: Staphylococcus aureus; experiment: Antibacterial activity against methicillin-resistant Staphylococcus aureus SAU1009; assay type: functional
Summary of the method: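 MIC against MRSA strain SAU1009.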

[4] = test system: Staphylococcus aureus; experiment: Antibacterial activity against Staphylococcus aureus; assay type: functional
[5] = test system: Staphylococcus aureus; experiment: Antibacterial activity against Staphylococcus aureus by agar dilution method; assay type: functional
Summary of the method: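 MIC determined by agar dilution across S. aureus/MRSA isolates; MIC90 is the concentration inhibiting 90% of strains tested.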

| MIC [4] [mg/L] | SMILES | ED50 [2] [mg/kg] | MIC [3] [mg/L] | other results |
| --- | --- | --- | --- | --- |
| – | COC(=O)NC[C@H]1CN(c2cc(F)c(N3C=CC(=O)CC3)c(F)c2F)C(=O)O1 | 6.3 | 2 (≈ 5.01 µM) | IC50 [1]: 61.1 µM |
| 32 (≈ 109 µM) | CC(=O)NC[C@H]1CN(c2ccc(C(C)=O)cc2F)C(=O)O1 | – | – | – |
| – | O=C1C=CN(c2ccc(N3C[C@H](COc4ccon4)OC3=O)c(F)c2F)CC1 | > 20 | 4 (≈ 10.2 µM) | – |
| 0.5 (≈ 1.81 µM) | CC(=O)NC[C@H]1CN(c2ccc(C(C)=O)cc2)C(=O)O1 [DUP-721] | – | – | – |
| – | CC(=O)NC[C@H]1CN(c2cc(F)c(N3CCOCC3)c(F)c2F)C(=O)O1 | – | – | MIC90 [5]: 4 mg/L (≈ 10.7 µM) |
